Measured values as given in ChEMBL document CHEMBL1129460, “Synthesis, biotransformation, and pharmacokinetic studies of 9-(beta-D-arabinofuranosyl)-6-azidopurine: a prodrug for ara-A designed to utilize the azide reduction pathway” (J Med Chem, 1996).

Experiments:
[1] = Pharmacokinetic parameter after dosing of 100 mg/kg of compound administered orally in brain; assay type: ADME, organism-based; design: dose 100 mg/kg, route oral; conditions: in vivo, po
Outline: (§1)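 Female NIH Swiss mice (24–28 g) dosed 100 mg/kg, iv or po by line. At least three mice were sacrificed per time point, 0.08–6 h, and whole brains were frozen at -20 °C. Extracts were assayed by HPLC-UV with AzdU internal standard. Noncompartmental analysis: linear trapezoidal AUC extrapolated to infinity, T1/2 = 0.693/λz, relative exposure re = AUC brain/AUC serum.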

[2] = Pharmacokinetic parameter after dosing of 100 mg/kg of compound administered intravenously in brain; assay type: ADME, organism-based; design: dose 100 mg/kg, route intravenous; conditions: in vivo, iv; outline: as §1
[3] = organism: Mus musculus; assay: In vitro biotransformation of compound in mice liver homogenate 9-(beta-D-arabinifuranosyl)[…] analyte; assay type: ADME
Outline: (§2)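 Mouse liver washed in cold saline, homogenized with 1 or 1.5 weight equiv water; homogenate incubated at 37 °C with substrate (initial 100 µg/mL; coformycin co-incubated where stated), water-bath shaker, blank half kept. Samples at 0, 5, 15, 30 min and 1–5 h; acetonitrile precipitation with AzdU internal standard, gradient HPLC-UV for ara-H, ara-A and 6-AAP. Kel and T1/2 are averages of two studies.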

[4] = organism: Mus musculus; assay: In vitro biotransformation of compound in mice liver homogenate 9-(beta-D-arabinifuranosyl)-6-hypoxanthine(ara-H) analyte; assay type: ADME; outline: as §2
[5] = organism: Mus musculus; assay: In vitro biotransformation of compound in mice liver homogenate 9-(beta-D-arabinifuranosyl)adenine(ara-A) analyte; assay type: ADME; outline: as §2
[6] = organism: Mus musculus; assay: In vitro biotransformation of compound along with coformycin in mice liver homogenate 9-(beta-D-arabinifuranosyl)adenine(ara-A) analyte; assay type: ADME; outline: as §2

Row | SMILES | Activity [1] | Activity [2] | Kel [3] [h⁻¹] | T1/2 [3] [h] | Kel [4] [h⁻¹] | T1/2 [4] [h] | Kel [5] [h⁻¹] | T1/2 [5] [h] | Kel [6] [h⁻¹] | T1/2 [6] [h]
1 | Nc1ncnc2c1ncn2[C@@H]1O[C@H](CO)[C@@H](O)[C@@H]1O [VIDARABINE] | 1.35 | 0.05 | 0.31 | 2.24 | – | – | – | – | – | –
2 | [N-]=[N+]=Nc1ncnc2c1ncn2[C@@H]1O[C@H](CO)[C@@H](O)[C@@H]1O | 0.3 | 0.02 | – | – | 0.26 | 2.45 | 0.48 | 1.46 | – | –
3 | OC[C@H]1O[C@@H](n2cnc3c2NC=NC[C@H]3O)[C@H](O)[C@@H]1O.[N-]=[N+]=Nc1ncnc2c1ncn2[C@@H]1O[C@H](CO)[C@@H](O)[C@@H]1O | – | – | – | – | – | – | – | – | 0.27 | 2.58
